In ChEMBL document CHEMBL5058577, “EUbOPEN Chemogenomics Library 2 (Multiplex)” (2022):

Tested on: Fibroblast
Test: Multiplex assay against human fibroblast
Type: toxicity, cell-based
Method in brief: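 Cells were classed with CellPathfinder machine-learning gating, first as Hoechst high-intensity objects or normal cells, then (normal cells) as healthy, pyknosed or fragmented nuclei, and finally (pyknosed cells) as mitotic or apoptotic. Staining of live cells at seeding used Hoechst33342, BioTracker Green Microtubule Cytoskeleton Dye, MitoTracker Red and Annexin V Alexa Fluor 680, with imaging on a CQ1 microscope at 37°C and 5% CO2 after compound addition. Tubulin, mitochondrial-mass and membrane-permeability phenotypes are per cents of healthy-nucleus cells.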

[1] = 12 h, 1 µM, compound concentration 1 uM, replicate 1
[2] = 12 h, 1 µM, compound concentration 1 uM, replicate 2
[3] = 12 h, 10 µM, compound concentration 10 uM, replicate 1
[4] = 12 h, 10 µM, compound concentration 10 uM, replicate 2
[5] = 24 h, 1 µM, compound concentration 1 uM, replicate 1
[6] = 24 h, 1 µM, compound concentration 1 uM, replicate 2
[7] = 24 h, 10 µM, compound concentration 10 uM, replicate 1
[8] = 24 h, 10 µM, compound concentration 10 uM, replicate 2
[9] = 48 h, 1 µM, compound concentration 1 uM, replicate 1
[10] = 48 h, 1 µM, compound concentration 1 uM, replicate 2
[11] = 48 h, 10 µM, compound concentration 10 uM, replicate 1
[12] = 48 h, 10 µM, compound concentration 10 uM, replicate 2

## Cc1cc(O)c(-c2ccc([C@@H](C)CN(C)C)cc2)c2c1[nH]c(=O)c1sccc12
[1]
  Population Apoptotic (%): 59%
  Population Fragmented Nuclei (%): 12%
  Population Healthy Nuclei (%): 67%
  Population Hoechst High Intensity Objects (%): 7%
  Population Membrane Permeable-Phenotype (%): 1%
  Population Mitochondria Different-Phenotype (%): 17%
  Population Mitotic Cells (%): 40%
  Population Normal (%): 92%
  Population Pyknosed Nuclei (%): 20%
  Population Tubulin-Different-Phenotype (%): 44%
  Total Cell Count: 145
[2]
  Population Apoptotic (%): 50%
  Population Fragmented Nuclei (%): 22%
  Population Healthy Nuclei (%): 56%
  Population Hoechst High Intensity Objects (%): 2%
  Population Membrane Permeable-Phenotype (%): 4%
  Population Mitochondria Different-Phenotype (%): 12%
  Population Mitotic Cells (%): 50%
  Population Normal (%): 97%
  Population Pyknosed Nuclei (%): 21%
  Population Tubulin-Different-Phenotype (%): 52%
  Total Cell Count: 115
[3]
  Population Apoptotic (%): 69%
  Population Fragmented Nuclei (%): 19%
  Population Healthy Nuclei (%): 63%
  Population Hoechst High Intensity Objects (%): 6%
  Population Membrane Permeable-Phenotype (%): 0%
  Population Mitochondria Different-Phenotype (%): 40%
  Population Mitotic Cells (%): 30%
  Population Normal (%): 93%
  Population Pyknosed Nuclei (%): 16%
  Population Tubulin-Different-Phenotype (%): 90%
  Total Cell Count: 146
[4]
  Population Apoptotic (%): 70%
  Population Fragmented Nuclei (%): 28%
  Population Healthy Nuclei (%): 55%
  Population Hoechst High Intensity Objects (%): 5%
  Population Membrane Permeable-Phenotype (%): 2%
  Population Mitochondria Different-Phenotype (%): 19%
  Population Normal (%): 94%
  Population Pyknosed Nuclei (%): 15%
  Population Tubulin-Different-Phenotype (%): 80%
  Total Cell Count: 137
[5]
  Population Apoptotic (%): 45%
  Population Fragmented Nuclei (%): 11%
  Population Healthy Nuclei (%): 66%
  Population Hoechst High Intensity Objects (%): 7%
  Population Membrane Permeable-Phenotype (%): 0%
  Population Mitochondria Different-Phenotype (%): 27%
  Population Mitotic Cells (%): 54%
  Population Normal (%): 92%
  Population Pyknosed Nuclei (%): 21%
  Population Tubulin-Different-Phenotype (%): 73%
  Total Cell Count: 119
[6]
  Population Apoptotic (%): 52%
  Population Fragmented Nuclei (%): 28%
  Population Healthy Nuclei (%): 54%
  Population Hoechst High Intensity Objects (%): 9%
  Population Membrane Permeable-Phenotype (%): 1%
  Population Mitochondria Different-Phenotype (%): 10%
  Population Mitotic Cells (%): 47%
  Population Normal (%): 90%
  Population Pyknosed Nuclei (%): 16%
  Population Tubulin-Different-Phenotype (%): 56%
  Total Cell Count: 111
[7]
  Population Apoptotic (%): 66%
  Population Fragmented Nuclei (%): 11%
  Population Healthy Nuclei (%): 65%
  Population Hoechst High Intensity Objects (%): 3%
  Population Membrane Permeable-Phenotype (%): 0%
  Population Mitochondria Different-Phenotype (%): 42%
  Population Mitotic Cells (%): 33%
  Population Normal (%): 96%
  Population Pyknosed Nuclei (%): 22%
  Population Tubulin-Different-Phenotype (%): 87%
  Total Cell Count: 122
[8]
  Population Apoptotic (%): 57%
  Population Fragmented Nuclei (%): 30%
  Population Healthy Nuclei (%): 51%
  Population Hoechst High Intensity Objects (%): 8%
  Population Membrane Permeable-Phenotype (%): 3%
  Population Mitochondria Different-Phenotype (%): 34%
  Population Mitotic Cells (%): 42%
  Population Normal (%): 91%
  Population Pyknosed Nuclei (%): 18%
  Population Tubulin-Different-Phenotype (%): 81%
  Total Cell Count: 124
[9]
  Population Apoptotic (%): 70%
  Population Fragmented Nuclei (%): 19%
  Population Healthy Nuclei (%): 55%
  Population Hoechst High Intensity Objects (%): 7%
  Population Membrane Permeable-Phenotype (%): 1%
  Population Mitochondria Different-Phenotype (%): 26%
  Population Mitotic Cells (%): 29%
  Population Normal (%): 92%
  Population Pyknosed Nuclei (%): 24%
  Population Tubulin-Different-Phenotype (%): 70%
  Total Cell Count: 118
[10]
  Population Apoptotic (%): 57%
  Population Fragmented Nuclei (%): 31%
  Population Healthy Nuclei (%): 48%
  Population Hoechst High Intensity Objects (%): 9%
  Population Membrane Permeable-Phenotype (%): 2%
  Population Mitochondria Different-Phenotype (%): 20%
  Population Mitotic Cells (%): 42%
  Population Normal (%): 90%
  Population Pyknosed Nuclei (%): 20%
  Population Tubulin-Different-Phenotype (%): 62%
  Total Cell Count: 103
[11]
  Population Apoptotic (%): 70%
  Population Fragmented Nuclei (%): 17%
  Population Healthy Nuclei (%): 53%
  Population Hoechst High Intensity Objects (%): 10%
  Population Membrane Permeable-Phenotype (%): 0%
  Population Mitochondria Different-Phenotype (%): 53%
  Population Mitotic Cells (%): 29%
  Population Normal (%): 89%
  Population Pyknosed Nuclei (%): 29%
  Population Tubulin-Different-Phenotype (%): 89%
  Total Cell Count: 117
[12]
  Population Apoptotic (%): 71%
  Population Fragmented Nuclei (%): 39%
  Population Healthy Nuclei (%): 43%
  Population Hoechst High Intensity Objects (%): 7%
  Population Mitochondria Different-Phenotype (%): 30%
  Population Mitotic Cells (%): 28%
  Population Normal (%): 92%
  Population Pyknosed Nuclei (%): 16%
  Population Tubulin-Different-Phenotype (%): 85%
  Total Cell Count: 136

## CC(F)(F)CN1CCOc2c(nn(-c3ccccc3Cl)c2-c2ccc(Cl)cc2)C1=O
[1]
  Population Apoptotic (%): 42%
  Population Healthy Nuclei (%): 66%
  Population Hoechst High Intensity Objects (%): 0%
  Population Mitochondria Different-Phenotype (%): 4%
  Population Mitotic Cells (%): 57%
  Population Normal (%): 99%
  Population Pyknosed Nuclei (%): 15%
  Total Cell Count: 125
[2]
  Population Apoptotic (%): 31%
  Population Healthy Nuclei (%): 48%
  Population Mitochondria Different-Phenotype (%): 10%
  Population Mitotic Cells (%): 68%
  Population Normal (%): 93%
  Population Pyknosed Nuclei (%): 25%
  Population Tubulin-Different-Phenotype (%): 61%
  Total Cell Count: 122
[3]
  Population Apoptotic (%): 47%
  Population Healthy Nuclei (%): 66%
  Population Hoechst High Intensity Objects (%): 1%
  Population Mitochondria Different-Phenotype (%): 19%
  Population Mitotic Cells (%): 52%
  Population Normal (%): 98%
  Population Pyknosed Nuclei (%): 17%
  Population Tubulin-Different-Phenotype (%): 49%
  Total Cell Count: 109
[4]
  Population Apoptotic (%): 30%
  Population Healthy Nuclei (%): 53%
  Population Hoechst High Intensity Objects (%): 5%
  Population Mitochondria Different-Phenotype (%): 8%
  Population Mitotic Cells (%): 70%
  Population Normal (%): 94%
  Population Pyknosed Nuclei (%): 15%
  Population Tubulin-Different-Phenotype (%): 57%
  Total Cell Count: 134
[5]
  Population Apoptotic (%): 61%
  Population Healthy Nuclei (%): 65%
  Population Hoechst High Intensity Objects (%): 1%
  Population Mitochondria Different-Phenotype (%): 2%
  Population Mitotic Cells (%): 38%
  Population Normal (%): 98%
  Population Pyknosed Nuclei (%): 15%
  Total Cell Count: 119
[6]
  Population Apoptotic (%): 64%
  Population Healthy Nuclei (%): 52%
  Population Hoechst High Intensity Objects (%): 4%
  Population Mitochondria Different-Phenotype (%): 10%
  Population Mitotic Cells (%): 36%
  Population Normal (%): 95%
  Population Pyknosed Nuclei (%): 20%
  Population Tubulin-Different-Phenotype (%): 75%
  Total Cell Count: 129
[7]
  Population Apoptotic (%): 33%
  Population Healthy Nuclei (%): 65%
  Population Hoechst High Intensity Objects (%): 0%
  Population Mitochondria Different-Phenotype (%): 26%
  Population Mitotic Cells (%): 66%
  Population Normal (%): 99%
  Population Pyknosed Nuclei (%): 10%
  Population Tubulin-Different-Phenotype (%): 58%
  Total Cell Count: 111
[8]
  Population Apoptotic (%): 35%
  Population Healthy Nuclei (%): 54%
  Population Hoechst High Intensity Objects (%): 1%
  Population Mitochondria Different-Phenotype (%): 10%
  Population Mitotic Cells (%): 64%
  Population Normal (%): 98%
  Population Pyknosed Nuclei (%): 14%
  Population Tubulin-Different-Phenotype (%): 60%
  Total Cell Count: 121
[9]
  Population Apoptotic (%): 56%
  Population Healthy Nuclei (%): 63%
  Population Hoechst High Intensity Objects (%): 1%
  Population Mitochondria Different-Phenotype (%): 2%
  Population Mitotic Cells (%): 43%
  Population Normal (%): 98%
  Population Pyknosed Nuclei (%): 11%
  Population Tubulin-Different-Phenotype (%): 35%
  Total Cell Count: 136
[10]
  Population Apoptotic (%): 40%
  Population Healthy Nuclei (%): 53%
  Population Hoechst High Intensity Objects (%): 4%
  Population Mitochondria Different-Phenotype (%): 21%
  Population Mitotic Cells (%): 60%
  Population Normal (%): 95%
  Population Pyknosed Nuclei (%): 7%
  Population Tubulin-Different-Phenotype (%): 72%
  Total Cell Count: 135
[11]
  Population Apoptotic (%): 78%
  Population Healthy Nuclei (%): 56%
  Population Hoechst High Intensity Objects (%): 1%
  Population Mitochondria Different-Phenotype (%): 22%
  Population Mitotic Cells (%): 21%
  Population Normal (%): 98%
  Population Pyknosed Nuclei (%): 11%
  Total Cell Count: 120
[12]
  Population Apoptotic (%): 54%
  Population Healthy Nuclei (%): 54%
  Population Mitochondria Different-Phenotype (%): 7%
  Population Mitotic Cells (%): 45%
  Population Pyknosed Nuclei (%): 7%
  Population Tubulin-Different-Phenotype (%): 57%
  Total Cell Count: 141
